A selection: hits, their analogues and other compounds. The true share with any hit is near 3.5%.
PAFAH1B3 inh = PAFAH1B3 enzyme inhibitors, primary screen, biochemical, fluorescence polarization, human; Platelet-activating factor acetylhydrolase IB subunit alpha1 (Homo sapiens), Q15102; 0.28% of 340,000 active; inhibition, % at 3.39 µM; recombinant PAFAH1B3, FP-rhodamine probe;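 active = inhibition above the screen-wide average of all tested compounds plus 3 SD, cut at about 25% in these data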;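 note: 0% = enzyme with DMSO only and 100% = wells lacking PAFAH1B3 protein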
Target sequence (Q15102 whole entry, looked up): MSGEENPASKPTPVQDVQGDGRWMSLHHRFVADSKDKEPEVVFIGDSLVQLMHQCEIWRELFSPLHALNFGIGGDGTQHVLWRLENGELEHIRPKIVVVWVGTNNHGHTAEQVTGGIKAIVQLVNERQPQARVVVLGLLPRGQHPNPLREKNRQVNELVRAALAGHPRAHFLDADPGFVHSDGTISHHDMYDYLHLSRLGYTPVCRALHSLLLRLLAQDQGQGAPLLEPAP
PREPL inhibitor = PREPL enzyme inhibitors, primary screen, biochemical, fluorescence polarization; Prolyl endopeptidase-like (Homo sapiens), Q4J6C6; recombinant PREPL, fluorescence polarization activity-based probe; inhibition, % at 5.96 µM; 0.68% of 320,000 active; in the data active = inhibition above about 43%;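 note: 0% = enzyme with DMSO and 100% = wells lacking enzyme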
pPAFAH inh = pPAFAH enzyme inhibitors, primary screen, biochemical, fluorescence polarization, human. Platelet-activating factor acetylhydrolase (Homo sapiens), Q13093. recombinant pPAFAH, FP-rhodamine probe fluorescence polarization. inhibition, % at 3.39 µM. 1.5% of 330,000 active;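 active = inhibition above the mean inhibition across the screen plus 3 SD, cut at about 25% in these data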;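 note: inhibitors block binding of the rhodamine activity-based probe so polarization drops; 0% = enzyme with DMSO and 100% = wells lacking pPAFAH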
PAFAH1B2 FP inh = PAFAH1B2 enzyme inhibitors, primary screen, biochemical, fluorescence polarization, human; AID 492953, 2010; recombinant PAFAH1B2, FP-rhodamine activity probe; 1.2% of 340,000 active; inhibition, % at 3.39 µM;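 active = inhibition above the mean of all tested compounds plus 3 SD, cut at about 24% in these data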;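 note: 0% = enzyme with DMSO and 100% = wells lacking PAFAH1B2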
Target sequence (P68402 whole entry, looked up): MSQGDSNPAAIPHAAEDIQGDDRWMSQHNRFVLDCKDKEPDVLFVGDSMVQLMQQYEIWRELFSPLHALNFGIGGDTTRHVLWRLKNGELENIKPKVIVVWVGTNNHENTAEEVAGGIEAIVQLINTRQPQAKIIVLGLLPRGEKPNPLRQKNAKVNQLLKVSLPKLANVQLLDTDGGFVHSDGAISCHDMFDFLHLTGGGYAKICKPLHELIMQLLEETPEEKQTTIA
Apaf-1 inh = inhibitors of human Apaf-1 apoptosome, primary screen, biochemical, DEVD-Rh110 fluorescence, uHTS; inhibition, % at 20 µM; Apoptotic protease-activating factor 1 (Homo sapiens), O14727; reconstituted apoptosome caspase-3 activity; 0.71% of 330,000 active; active = inhibition of at least 40% at 20 µM;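 note: plate controls were DMSO wells for no effect and DEVD-CHO caspase inhibitor wells for full effect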
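Material: reconstituted apoptosome with Apaf-1, cytochrome c, caspase-9, procaspase-3, dATP. Technique: Rh110 fluorescence intensity. Buffer or medium: pH 7.5 Hepes buffer with CHAPS, BSA, DTT. Times: 30 min plus 50 min, RT.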
PAFAH2 inh = PAFAH2 enzyme inhibitors, primary screen, biochemical, fluorescence polarization, human; inhibition, % at 3.39 µM; 0.99% of 340,000 active; recombinant PAFAH2, FP-rhodamine activity probe; Platelet-activating factor acetylhydrolase 2, cytoplasmic (Homo sapiens), Q99487;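 active = inhibition above the mean over all tested compounds plus 3 SD, cut at about 30% in these data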;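 note: inhibitors block probe labeling of enzyme so polarization drops; 0% = enzyme with DMSO and 100% = wells lacking PAFAH2 protein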
Numbers without * were called inactive; / = no result shown.

SMILES | PAFAH1B3 inh | PREPL inhibitor | pPAFAH inh | PAFAH1B2 FP inh | Apaf-1 inh | PAFAH2 inh
Cc1ccc(S(=O)(=O)N2CCOCC2)cc1NC(=O)COC(=O)c1ccccc1OCc1c(C)noc1C | 4 | 3 | 6 | -2 | -2 | 9
CCOc1ccccc1-c1c2cc(O)c(=O)cc-2oc2cc(O)c(O)cc12 | 119* | / | / | 112* | / | 127*
N#Cc1c(Cl)nc(N/N=C/c2ccccc2)c(Cl)c1Cl | 1 | 5 | 29* | 0 | 9 | 0
O=C(c1nnc(Cc2ccc(Cl)cc2)o1)N1CCc2ccccc2C1 | -2 | -17 | 30* | 3 | 15 | 4
COC(=O)C1=C(Nc2ccccc2NS(=O)(=O)c2ccc(C(F)(F)F)cc2Cl)CSC1 | 2 | 2 | 24 | 28* | -11 | 8
Cc1ccc(C)c(OCc2cc(C(=O)N3CC[C@H](O)C3)no2)c1 | 0 | -4 | 7 | 0 | 6 | -2
O=[N+]([O-])c1cc(C=Nc2cccc3c(O)cccc23)ccc1Cl | / | 40 | 25* | / | 14 | /
COc1ccc(N(CC(=O)NCCOc2ccccc2)S(=O)(=O)c2ccc(C)cc2)cc1 | 3 | -17 | 3 | 0 | 29 | 2
CCC(C)(C)n1nnnc1C(c1cc(OC)ccc1OC)N1CCN(Cc2ccccc2)CC1 (centres undefined) | 12 | 22 | 5 | 2 | 7 | 5
CN(C)c1nc(N(C)C)n(C(=O)c2cccs2)n1 | -2 | 16 | 0 | 6 | -2 | -3
COc1cc(S(=O)(=O)Nc2cccc(C)c2)ccc1NC(=O)c1cccnc1 | -2 | 7 | 30* | -2 | 14 | -7
O=C(CCN1CCN(S(=O)(=O)c2ccc(Cl)cc2)CC1)Nc1ccc(F)cc1 | 9 | -5 | -1 | 25* | -1 | -5
CCOC(=O)c1c(N)sc2c1CCC1C(=O)N(C3CCCCC3)C(=O)C21 (centres undefined) | 2 | 13 | 34* | 4 | 24 | 11
COc1ccc(C)cc1S(=O)(=O)Nc1ccc(F)cc1 | -8 | -1 | 3 | 3 | 2 | 0
COc1ccc(NS(=O)(=O)c2cc(C(=O)N3CCCCCC3)ccc2C)cc1 | -4 | 13 | 7 | 10 | 7 | 5
O=C(CN1C(=O)c2cccnc2Oc2ccc(Cl)cc21)N1CCOCC1 | 0 | -4 | 5 | -2 | 9 | 0
Cc1ccc(CC(=O)O/N=C(\N)Cc2ccc([N+](=O)[O-])cc2)cc1 | -1 | 18 | 7 | 13 | 5 | 9
S=c1[nH]nc(Cc2ccc(Br)cc2)n1/N=C/c1ccc(Cl)cc1 | 13 | -30 | 7 | 34* | 17 | -2
CCCCn1nc(NS(=O)(=O)c2cccc3nonc23)c2cc3cccc(C)c3nc21 | 12 | -1 | 32* | 11 | -3 | 15
CN(C)C(=O)c1ccc(NC(=O)COC(=O)C2(c3ccccc3)CCCC2)cc1 | 3 | 14 | -5 | 23 | 25 | 7
CCN(CC)CCCNC(=O)Cn1cnc2ccc(S(=O)(=O)N3CCC(C)CC3)cc2c1=O | 8 | -1 | 0 | 7 | 3 | 4
CCCCOc1ccc(C2(C)NC(=O)N(C)C2=O)cc1 (centres undefined) | 7 | -1 | -4 | 10 | -8 | 6
O=C(COC(=O)C1CC2C=CC1C2)NCCc1ccccc1 (centres undefined) | 9 | 12 | 1 | 2 | -3 | 3
Cc1ccc(C)n1C(CC(=O)O)c1ccc(C#N)cc1 (centres undefined) | / | -2 | 25* | / | 2 | /
O=C(O)c1sccc1SCc1ccc(Cl)cc1Cl | 5 | 9 | 6 | 30* | 4 | 4

Screening results (PubChem BioAssay)
